In the M2OR odorant receptor database:

Columns and labels:
Conditions in all cases: stereoisomer not certain
UniProt Q8VGC6 = target: T1, UniProt Q8VGC6
T1 sequence (whole entry): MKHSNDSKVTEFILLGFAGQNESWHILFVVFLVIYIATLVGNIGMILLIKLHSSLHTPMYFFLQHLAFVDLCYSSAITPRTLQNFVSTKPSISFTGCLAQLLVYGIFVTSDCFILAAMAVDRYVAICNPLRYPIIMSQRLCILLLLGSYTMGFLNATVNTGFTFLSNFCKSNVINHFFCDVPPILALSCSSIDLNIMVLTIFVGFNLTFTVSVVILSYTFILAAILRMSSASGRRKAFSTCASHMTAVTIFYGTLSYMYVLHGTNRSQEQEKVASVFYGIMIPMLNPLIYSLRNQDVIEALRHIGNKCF
Summary of the method: (§1)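 Transient luciferase assays in mammalian cell lines were common, though methods varied by source. The values come from published papers and their supplementary material, with extra details from the original authors when needed. Responsive refers to a measured signal the original authors judged statistically different from baseline, and non-responsive (inactive) to the remainder.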

UniProt Q8VGD7 = target: T2, UniProt Q8VGD7
T2 sequence (whole entry): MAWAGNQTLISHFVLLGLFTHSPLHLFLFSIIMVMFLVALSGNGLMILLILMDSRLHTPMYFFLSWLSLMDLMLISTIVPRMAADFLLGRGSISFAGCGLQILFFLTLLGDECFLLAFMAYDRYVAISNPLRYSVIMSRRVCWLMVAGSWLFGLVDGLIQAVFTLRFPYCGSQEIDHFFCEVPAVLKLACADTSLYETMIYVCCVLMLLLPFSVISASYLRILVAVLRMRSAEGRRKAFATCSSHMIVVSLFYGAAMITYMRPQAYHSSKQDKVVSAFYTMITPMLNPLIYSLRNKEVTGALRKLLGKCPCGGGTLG
Summary of the method: as §1

UniProt Q8VGH1 = target: T3, UniProt Q8VGH1
T3 sequence (whole entry): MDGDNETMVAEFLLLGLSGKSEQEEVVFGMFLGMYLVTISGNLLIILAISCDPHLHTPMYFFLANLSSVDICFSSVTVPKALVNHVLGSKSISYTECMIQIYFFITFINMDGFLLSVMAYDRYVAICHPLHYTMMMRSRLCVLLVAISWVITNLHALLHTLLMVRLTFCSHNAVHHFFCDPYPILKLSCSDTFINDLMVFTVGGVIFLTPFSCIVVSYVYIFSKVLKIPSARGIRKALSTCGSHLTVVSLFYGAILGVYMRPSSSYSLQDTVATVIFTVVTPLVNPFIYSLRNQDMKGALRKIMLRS
Summary of the method: as §1

UniProt Q8VGJ1 = target: T4, UniProt Q8VGJ1
T4 sequence (whole entry): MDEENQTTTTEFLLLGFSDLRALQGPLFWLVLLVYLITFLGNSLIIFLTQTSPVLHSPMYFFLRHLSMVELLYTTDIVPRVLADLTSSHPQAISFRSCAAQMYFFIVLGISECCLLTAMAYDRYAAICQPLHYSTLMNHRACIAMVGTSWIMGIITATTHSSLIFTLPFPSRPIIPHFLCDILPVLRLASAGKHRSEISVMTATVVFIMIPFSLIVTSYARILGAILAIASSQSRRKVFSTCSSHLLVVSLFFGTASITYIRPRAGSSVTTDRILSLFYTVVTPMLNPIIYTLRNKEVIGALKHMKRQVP
Summary of the method: as §1

UniProt Q8VGJ3 = target: T5, UniProt Q8VGJ3
T5 sequence (whole entry): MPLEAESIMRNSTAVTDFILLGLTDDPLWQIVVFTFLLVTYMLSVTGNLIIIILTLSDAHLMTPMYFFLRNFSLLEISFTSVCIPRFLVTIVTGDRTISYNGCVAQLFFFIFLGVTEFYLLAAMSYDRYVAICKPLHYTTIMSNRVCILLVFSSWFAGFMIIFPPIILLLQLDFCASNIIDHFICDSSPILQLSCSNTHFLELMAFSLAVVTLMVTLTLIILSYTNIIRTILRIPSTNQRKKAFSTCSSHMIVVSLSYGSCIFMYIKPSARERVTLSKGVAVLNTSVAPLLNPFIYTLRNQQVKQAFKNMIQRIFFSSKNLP
Summary of the method: as §1

UniProt Q8VGJ5 = target: T6, UniProt Q8VGJ5
T6 sequence (whole entry): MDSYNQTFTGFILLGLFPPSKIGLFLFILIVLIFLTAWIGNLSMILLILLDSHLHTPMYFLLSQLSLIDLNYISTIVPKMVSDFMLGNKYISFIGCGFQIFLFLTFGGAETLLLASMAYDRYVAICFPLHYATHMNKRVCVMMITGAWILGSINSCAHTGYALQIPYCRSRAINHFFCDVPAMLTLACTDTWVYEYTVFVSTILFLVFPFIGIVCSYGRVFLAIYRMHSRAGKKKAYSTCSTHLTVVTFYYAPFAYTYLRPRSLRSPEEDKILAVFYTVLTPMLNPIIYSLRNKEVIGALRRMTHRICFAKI
Summary of the method: as §1

UniProt Q8VGL0 = target: T7, UniProt Q8VGL0
T7 sequence (whole entry): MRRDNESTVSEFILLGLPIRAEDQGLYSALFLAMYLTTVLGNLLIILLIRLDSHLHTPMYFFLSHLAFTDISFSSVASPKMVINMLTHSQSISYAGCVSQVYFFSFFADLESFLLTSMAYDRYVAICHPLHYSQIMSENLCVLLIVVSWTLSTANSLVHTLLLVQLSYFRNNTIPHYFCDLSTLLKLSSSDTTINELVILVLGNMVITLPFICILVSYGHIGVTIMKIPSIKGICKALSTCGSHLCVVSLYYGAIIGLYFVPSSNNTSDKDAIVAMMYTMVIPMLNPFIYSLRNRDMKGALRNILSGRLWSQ
Summary of the method: as §1

UniProt Q8VGL7 = target: T8, UniProt Q8VGL7
T8 sequence (whole entry): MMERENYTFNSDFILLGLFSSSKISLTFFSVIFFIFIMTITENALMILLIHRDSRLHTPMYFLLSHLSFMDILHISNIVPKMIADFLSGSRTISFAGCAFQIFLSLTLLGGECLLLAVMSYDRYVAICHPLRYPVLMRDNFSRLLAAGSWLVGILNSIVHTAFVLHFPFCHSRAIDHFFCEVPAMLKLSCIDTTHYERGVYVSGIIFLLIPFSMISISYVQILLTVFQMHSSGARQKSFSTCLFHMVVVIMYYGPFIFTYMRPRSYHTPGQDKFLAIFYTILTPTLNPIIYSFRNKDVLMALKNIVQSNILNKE
Summary of the method: as §1

UniProt Q8VGM2 = target: T9, UniProt Q8VGM2
T9 sequence (whole entry): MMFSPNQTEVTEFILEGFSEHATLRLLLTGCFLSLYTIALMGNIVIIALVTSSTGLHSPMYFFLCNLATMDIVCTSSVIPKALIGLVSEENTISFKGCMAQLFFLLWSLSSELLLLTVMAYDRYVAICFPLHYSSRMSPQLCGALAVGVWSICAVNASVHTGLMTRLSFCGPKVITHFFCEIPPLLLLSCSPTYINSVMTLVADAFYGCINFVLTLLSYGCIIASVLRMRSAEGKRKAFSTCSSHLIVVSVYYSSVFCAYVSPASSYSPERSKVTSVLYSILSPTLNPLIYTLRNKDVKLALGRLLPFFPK
Summary of the method: as §1

UniProt Q8VGP6 = target: T10, UniProt Q8VGP6
T10 sequence (whole entry): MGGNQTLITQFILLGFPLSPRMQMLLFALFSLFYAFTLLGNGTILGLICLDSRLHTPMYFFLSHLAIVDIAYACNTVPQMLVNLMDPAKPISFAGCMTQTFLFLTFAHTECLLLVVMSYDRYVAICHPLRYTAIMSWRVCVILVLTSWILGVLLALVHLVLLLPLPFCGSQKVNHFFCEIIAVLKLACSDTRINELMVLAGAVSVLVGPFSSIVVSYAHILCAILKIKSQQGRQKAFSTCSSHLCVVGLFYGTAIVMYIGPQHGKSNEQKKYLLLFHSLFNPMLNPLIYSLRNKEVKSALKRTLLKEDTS
Summary of the method: as §1

UniProt Q8VGQ3 = target: T11, UniProt Q8VGQ3
T11 sequence (whole entry): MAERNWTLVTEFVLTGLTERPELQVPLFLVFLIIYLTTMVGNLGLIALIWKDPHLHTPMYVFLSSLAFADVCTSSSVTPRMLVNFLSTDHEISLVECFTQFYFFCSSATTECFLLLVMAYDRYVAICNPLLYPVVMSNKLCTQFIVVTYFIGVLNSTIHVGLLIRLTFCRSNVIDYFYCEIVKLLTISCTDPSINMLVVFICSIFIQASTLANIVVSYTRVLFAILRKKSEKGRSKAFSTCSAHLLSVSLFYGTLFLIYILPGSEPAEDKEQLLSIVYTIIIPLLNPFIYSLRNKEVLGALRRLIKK
Summary of the method: as §1

UniProt Q8VGT4 = target: T12, UniProt Q8VGT4
T12 sequence (whole entry): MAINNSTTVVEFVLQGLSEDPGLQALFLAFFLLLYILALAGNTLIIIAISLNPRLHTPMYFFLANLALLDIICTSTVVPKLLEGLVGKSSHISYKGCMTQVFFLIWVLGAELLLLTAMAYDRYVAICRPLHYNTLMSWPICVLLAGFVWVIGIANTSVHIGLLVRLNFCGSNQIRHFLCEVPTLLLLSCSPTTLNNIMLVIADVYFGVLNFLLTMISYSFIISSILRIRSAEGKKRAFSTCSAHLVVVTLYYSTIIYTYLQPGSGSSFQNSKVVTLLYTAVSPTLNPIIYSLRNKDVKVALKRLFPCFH
Summary of the method: as §1

UniProt Q8VGU3 = target: T13, UniProt Q8VGU3
T13 sequence (whole entry): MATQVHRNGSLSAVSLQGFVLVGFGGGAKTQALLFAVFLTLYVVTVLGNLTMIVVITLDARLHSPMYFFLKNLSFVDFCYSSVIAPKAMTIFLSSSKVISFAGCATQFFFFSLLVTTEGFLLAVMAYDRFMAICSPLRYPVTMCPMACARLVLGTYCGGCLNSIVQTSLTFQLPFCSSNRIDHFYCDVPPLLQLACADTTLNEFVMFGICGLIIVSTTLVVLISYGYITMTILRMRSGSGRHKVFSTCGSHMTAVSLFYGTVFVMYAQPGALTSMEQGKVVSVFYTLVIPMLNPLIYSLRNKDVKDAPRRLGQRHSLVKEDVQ
Summary of the method: as §1

UniProt Q8VGV1 = target: T14, UniProt Q8VGV1
T14 sequence (whole entry): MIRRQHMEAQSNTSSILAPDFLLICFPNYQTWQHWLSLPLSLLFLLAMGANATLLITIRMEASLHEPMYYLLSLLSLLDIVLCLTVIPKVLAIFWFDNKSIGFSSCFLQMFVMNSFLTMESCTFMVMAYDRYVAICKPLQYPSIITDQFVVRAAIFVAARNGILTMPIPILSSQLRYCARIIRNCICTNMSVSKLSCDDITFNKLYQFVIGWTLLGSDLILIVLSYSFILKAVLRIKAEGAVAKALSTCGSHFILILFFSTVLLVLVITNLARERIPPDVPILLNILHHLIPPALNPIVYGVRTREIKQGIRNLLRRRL
Summary of the method: as §1

UniProt Q8VGV7 = target: T15, UniProt Q8VGV7
T15 sequence (whole entry): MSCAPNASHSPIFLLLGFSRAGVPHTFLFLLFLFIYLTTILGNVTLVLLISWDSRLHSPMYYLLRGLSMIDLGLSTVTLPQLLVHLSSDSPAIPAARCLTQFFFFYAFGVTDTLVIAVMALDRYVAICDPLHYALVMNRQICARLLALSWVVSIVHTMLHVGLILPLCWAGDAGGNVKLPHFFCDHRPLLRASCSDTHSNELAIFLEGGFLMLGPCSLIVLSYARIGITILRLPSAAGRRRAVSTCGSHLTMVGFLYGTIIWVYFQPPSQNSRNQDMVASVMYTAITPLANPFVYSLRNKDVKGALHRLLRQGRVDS
Summary of the method: as §1

UniProt Q8VGX3 = target: T16, UniProt Q8VGX3
T16 sequence (whole entry): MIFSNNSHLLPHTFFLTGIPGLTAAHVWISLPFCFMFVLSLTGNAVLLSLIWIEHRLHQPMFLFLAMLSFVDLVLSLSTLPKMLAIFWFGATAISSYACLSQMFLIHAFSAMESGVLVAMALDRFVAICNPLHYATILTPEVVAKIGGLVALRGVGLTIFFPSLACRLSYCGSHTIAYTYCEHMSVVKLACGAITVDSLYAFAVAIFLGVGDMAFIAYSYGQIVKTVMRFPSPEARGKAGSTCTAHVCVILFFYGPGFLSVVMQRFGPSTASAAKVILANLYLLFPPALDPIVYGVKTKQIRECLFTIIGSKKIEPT
Summary of the method: as §1

UniProt Q8VGX5 = target: T17, UniProt Q8VGX5
T17 sequence (whole entry): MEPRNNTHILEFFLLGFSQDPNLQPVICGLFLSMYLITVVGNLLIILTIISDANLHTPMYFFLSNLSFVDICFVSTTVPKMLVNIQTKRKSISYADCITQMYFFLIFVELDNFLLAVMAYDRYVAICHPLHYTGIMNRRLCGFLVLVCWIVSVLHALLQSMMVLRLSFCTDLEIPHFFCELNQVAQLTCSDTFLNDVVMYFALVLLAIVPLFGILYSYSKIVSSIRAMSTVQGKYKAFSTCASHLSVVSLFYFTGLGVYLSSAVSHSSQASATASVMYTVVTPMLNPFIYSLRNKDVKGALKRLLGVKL
Summary of the method: as §1

UniProt Q8VGW5 = target: T18, UniProt Q8VGW5
T18 sequence (whole entry): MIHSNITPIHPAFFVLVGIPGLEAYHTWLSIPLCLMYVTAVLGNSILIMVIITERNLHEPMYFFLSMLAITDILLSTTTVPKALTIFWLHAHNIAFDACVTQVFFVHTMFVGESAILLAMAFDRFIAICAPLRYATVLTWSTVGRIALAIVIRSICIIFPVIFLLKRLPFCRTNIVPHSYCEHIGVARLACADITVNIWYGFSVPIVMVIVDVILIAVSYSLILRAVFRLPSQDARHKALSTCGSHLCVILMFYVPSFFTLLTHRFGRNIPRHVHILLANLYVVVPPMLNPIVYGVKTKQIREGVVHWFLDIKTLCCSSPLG
Summary of the method: as §1

Measured: odorant receptor agonist call

CCCCC(=O)CC
active: UniProt Q8VGC6 | UniProt Q8VGJ5
not listed: UniProt Q8VGW5
inactive: all other assays above

CCCC(C)=O
not listed: UniProt Q8VGJ3 | UniProt Q8VGU3 | UniProt Q8VGV7 | UniProt Q8VGX3
inactive: all other assays above

CCOC(=O)C(C)C
active: UniProt Q8VGJ5 | UniProt Q8VGL7
not listed: UniProt Q8VGW5
inactive: all other assays above

C=C(C)C1CCC2(C)OC2C1 (stereo not drawn)
inactive: UniProt Q8VGC6 | UniProt Q8VGJ3 | UniProt Q8VGL0 | UniProt Q8VGU3 | UniProt Q8VGV7 | UniProt Q8VGX3 | UniProt Q8VGX5

O=C([O-])CCCCCCCC(=O)[O-].[H+].[H+]
inactive: UniProt Q8VGC6 | UniProt Q8VGJ3 | UniProt Q8VGL0 | UniProt Q8VGU3 | UniProt Q8VGV7 | UniProt Q8VGW5 | UniProt Q8VGX3 | UniProt Q8VGX5
